Laboratory results: ChEMBL document CHEMBL4513216, “Probing the Open Global Health Chemical Diversity Library for Multistage-Active Starting Points for Next-Generation Antimalarials” (ACS Infect Dis, 2020)

Experiment: Toxicity liver stage against HepG2, at 10uM
Format: cell-based
Parameters: test concentration 10 uM, cell line HepG2-A16-CD81EGFP
Conditions: human, HepG2-A16-CD81EGFP cells; read-out: INHIBITION
Method in brief: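 Uninfected HepG2-A16-CD81EGFP cells, 3 × 10^3 per well, 1536-well, plated on prespotted compound at 10 μM final, parasite-free screening media added to match infected plates; puromycin 10 μM positive, DMSO 0.5% negative; run in parallel with 48 h PbLuc assay at 37 °C, 5% CO2; viability by CellTiter-Glo luminescence, normalized to controls.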

Row | SMILES | cytotoxicity at 10 µM [%]
1 | COc1ccccc1NC(=O)CC(C)NCCc1sc(C)nc1C (stereo not given) | 4.82
2 | COC(=O)c1ccc(N2CCC(N(C)c3ccccc3)CC2)nn1 | -4.92
3 | Cc1nc(N2CCCC2C(=O)NC(C)(C)CO)nc2ccccc12 (stereo not given) | 0.215
4 | c1ccc(-c2cc(CN3C[C@H]4CC[C@@H](C3)N(CC3CC3)C4)on2)cc1 | -4
5 | Cc1ccccc1-n1cc(-c2ccnc(N3CCCC(CN)C3)n2)cn1 (stereo not given) | 1.34
6 | Clc1ccccc1-c1nc(CNC2CCc3ncnn3C2)cs1 (stereo not given) | -4.28
7 | O=C(Nc1cccc(N2CCCC2)c1)C1CCCN1c1nccs1 (stereo not given) | -6.08
8 | CN(Cc1ccco1)C(=O)CN1C(=O)c2ccccc2C1=O | -2.96
9 | Cc1ccc(-c2cnnc(N3CCCC3c3nonc3C)n2)o1 (stereo not given) | 5.46
10 | Cc1n[nH]c(SCC(=O)NC(c2ccccn2)C(C)C)n1 (stereo not given) | -2.62
11 | COC1CCN(C(=O)Cn2ncc(N3CCCCC3)cc2=O)C1 (stereo not given) | -2.69
12 | Cc1nc(NC(=O)NC2CC(=O)N(C)C2)nn1C (stereo not given) | -12.2
13 | N#Cc1ccc(SCCC(=O)Nc2ccc(CC(N)=O)cc2)cc1 | -5.25
14 | CN(C)S(=O)(=O)c1ccc2c(c1)N(Cc1nccn1C)CCC2 | 2.26
15 | CC(C)CC(=O)N1CC[C@@H]2[C@H](CC1)N(Cc1cccnc1)CCS2(=O)=O | 0.238
16 | O=C(CCNc1ncccn1)NCc1csc(Br)c1 | 5.15
17 | CS(=O)(=O)NCCCn1ccc2ccccc21 | 4.77
18 | CC[C@@H](Cn1ncc2ccccc2c1=O)NC(=O)c1cnccn1 | 6.4
19 | CC(C)c1nc(CN2CCC(c3ccnn3CCO)CC2)no1 | -5.71
20 | O=C(c1ncn2c1CNS(=O)(=O)c1ccccc1-2)N1CC=CC1 | 10.5
21 | O=c1cc(Cn2ccnc2)nc2n1CCCN(Cc1ccc(F)cc1)C2 | 7.17
22 | Cn1cccc1C(=O)N[C@@H]1CN(S(C)(=O)=O)[C@@H]2COC[C@@H]21 | 14.1

Row | SMILES | cytotoxicity at 10 µM [%]
23 | CC(C)COCC(NC(=O)CSc1nnc[nH]1)c1ccco1 (stereo not given) | 11.4
24 | COC(=O)C(NC(=O)C(C)C)c1cc(F)ccc1F (stereo not given) | -4.53
25 | CC(=O)N(Cc1ncc(C)o1)C1CCN(Cc2noc(C)n2)C1 (stereo not given) | 0
26 | Cc1nc(CN2C[C@@H]3CN(C(=O)c4cnccn4)C[C@@H]3C2=O)cs1 | -74.5
27 | Cn1c(=O)[nH]c(=O)n2c(CC(=O)NCc3ccccc3)cnc12 | 7.77
28 | O=C(COCCc1ccccc1)N1CCCC(n2cccn2)C1 (stereo not given) | -3.42
29 | c1cc(CN2CCOCC3(CCN(CC4CCOCC4)CC3)C2)ccn1 | -82.6
30 | CCc1noc(C2CCN(C(=O)CCn3nc(C)cc3C)CC2)n1 | -9.52
31 | COc1cccc(CNC(=O)C(C)n2ccnc2C(C)C)c1OC (stereo not given) | -1.68
32 | NCc1cccc(-c2cccnc2C(=O)NCCN2CCOCC2)c1 | -1.29
33 | CSc1ccc(-c2nc(CN3CCC(C(N)=O)CC3)c(C)o2)cc1 | 4.58
34 | CC(C)CCN1C[C@@H]2C[C@H](C(=O)Nc3cccnc3)[C@H](C1)O2 | -82.5
35 | O[C@@H]1CN(c2nc3ccccc3s2)CC[C@H]1c1ccc2c(c1)OCO2 | 52.7
36 | COCC(=O)NC[C@H]1C[C@@H]2CCN1C[C@@H]2CN1CCc2ccccc2C1 | -1.33
37 | Cc1ccc(N2Cc3c(CN(C)C)nn(C)c3C2)nn1 | 2.47
38 | C1CN(c2nc(C3CC3)ns2)CCO1 | -2.4
39 | COc1cc(C#N)ccc1OCCN1CCC(n2ccnc2)CC1 | 2.75
40 | Cc1noc(C)c1CN(C)Cn1c(=O)oc2ccccc21 | -5.07
41 | CC(C)C(C)NC(=O)Nc1ccc(CS(C)(=O)=O)cc1 (stereo not given) | -8.49
42 | COc1ccccc1CC(C)CC(=O)N(C)Cc1cc(C)on1 (stereo not given) | 3.8
43 | CC(=O)CSc1nnc2n1N=CN(c1cccc(Cl)c1)C2 | 1.05
44 | CCn1ncc(CN2CCC(c3ncc(Cl)cc3S(C)(=O)=O)CC2)c1C | 3.5

Row | SMILES | cytotoxicity at 10 µM [%]
45 | CC(C)(O)CN1CCN(C(=O)c2cccc3cccnc23)CC1 | -10.7
46 | CN(C)C(C)(C)CNCc1c[nH]nc1-c1cc2ccccc2o1 | -3.6
47 | O=S(=O)(c1cc(F)cc(F)c1)N1CCC(Oc2ccc(Cl)cn2)CC1 | -4.63
48 | COc1ccc(C(=O)N2CC(=O)N(Cc3cccs3)CC(O)C2)cc1 (stereo not given) | 4.43
49 | N#CC1(NC(=O)COC(=O)Cn2cccn2)CCCC1 | 8.89
50 | NC(=O)c1cc(-n2cc(-c3cccc(C(=O)O)c3)cn2)cs1 | -0.387
51 | CC(C)n1nnc(CC(=O)NCC2(c3cccc(F)c3)CCCC2)n1 | 4.5
52 | CCc1nccn1CCC(=O)N1CC(=O)N(c2ccccc2C)CC1C (stereo not given) | -15
53 | CC(C)(C)NC(=O)NC(=O)CNC(C)(C)c1ccc2c(c1)OCCO2 | -8.72
54 | CC(O)CN1CCC(CNCc2c[nH]nc2C(C)(C)C)CC1 (stereo not given) | -8.55
55 | Cn1ccc(NCc2cc3cc(F)ccc3o2)n1 | -12.4
56 | O=C(Nc1ccc(F)cc1)C1CNCCN1C(=O)CCc1cccnc1 (stereo not given) | 2.06
57 | Cc1cc(NC(=O)NCC(O)c2ccc(Cl)cc2Cl)n(C)n1 (stereo not given) | -5.38
58 | Cn1c(=O)ccn(CC(=O)Nc2cccnc2)c1=O | -1.58
59 | Cc1nn(C)c(C)c1C(=O)NC(C)CC(=O)c1cccs1 (stereo not given) | -5.08
60 | COCCN1CCN(Cc2nccs2)[C@H]2CS(=O)(=O)C[C@H]21 | -1.82
61 | COc1ccc(Br)c(C(=O)N2CCCC(c3nc(C)no3)C2)c1 (stereo not given) | 7.08
62 | COc1cc(C(=O)N(Cc2cccs2)C2CC2)cc2c1OCCO2 | 8.45
63 | CC(C)CCNC(=O)c1ccc2c(=O)n(-c3ccccc3)cnc2c1 | -4.65
64 | CC(C)c1ccc(C(=O)O)cc1S(=O)(=O)Nc1ccc(=O)n(C)c1 | -13.1
65 | COc1ccc(C(=O)N2CCCC(NC(=O)C(C)C)C2)c(O)c1 (stereo not given) | 0.301
66 | CNC(=O)C1Cc2ccccc2CN1CCc1cccs1 (stereo not given) | -0.837

Row | SMILES | cytotoxicity at 10 µM [%]
67 | COc1cc2cc3c(nc2cc1OC)OCCN(Cc1ccco1)C3 | -0.116
68 | COCCNC(=O)Nc1ccn(-c2cccc(C(F)(F)F)c2)n1 | -1.94
69 | O=C(NCc1cnc2n1CCN(Cc1nccs1)CC2)C1CCC1 | 0.588
70 | CCS(=O)(=O)N1CC[C@H](OC)[C@H]2CN(Cc3ccncc3)C[C@H]21 | 10.3
71 | Cc1cc(CN2CC[C@H]3[C@H]2CCN3C)oc1C | -0.655
72 | CNC(=O)CN1CCOCC12CCN(CCc1ccccc1)CC2 | -76.8
73 | Cc1nn(C)c(C)c1S(=O)(=O)NCC(C)(O)c1ccc2c(c1)OCO2 (stereo not given) | 1.77
74 | CS(=O)(=O)NCC1CCCN(C(=O)c2ccc3c(c2)CCC3)C1 (stereo not given) | -5.52
75 | CCc1noc(CN2CCN(Cc3cccs3)CC2)n1 | -5.06
76 | CC(Cn1cccn1)NCC(=O)N(C)Cc1ccsc1 (stereo not given) | -7.32
77 | O=C(NCC(O)c1ccsc1)c1sccc1OC(F)F (stereo not given) | -16
78 | O=C1CC2(CCSC2)C(=O)N1Cc1ncc(-c2cccc(F)c2)o1 (stereo not given) | 10.3
79 | CN1CCN(C2CCN(CCOc3ccc(Cl)cc3)CC2)C1=O | -5.36
80 | c1cc(CN2CCC3(CCOCC3COCC3CC3)CC2)ccn1 (stereo not given) | -9.52
81 | Cc1nc(C2CCCN2CCc2ccccn2)no1 (stereo not given) | 7.28
82 | Cc1cnn(CC2CCCN2CC(=O)Nc2nncs2)c1 (stereo not given) | -2.03
83 | CN1CCN(CCCNC(=O)C2CCCCC2)CC1 | -1.82
84 | COc1ccccc1CC(C)(C)NC(=O)CNS(C)(=O)=O | 4.21
85 | CN1C(=O)Cc2cc(-c3csc(CCN4CCOC4=O)n3)ccc21 | -11.5
86 | CC(=O)N1CCN(c2cc(C3CN(C)CCO3)nc(C)n2)CC1 (stereo not given) | 1.05
87 | CN1CCN(C(=O)c2nc3c(s2)CCCN3C(=O)C2CC2)CC1 | 1.82
88 | O=C(NC(CN1CCCC1)c1ccccc1)c1c(O)cc(F)cc1F (stereo not given) | -2.3

Row | SMILES | cytotoxicity at 10 µM [%]
89 | CN1CCCN(C(=O)c2cc3c(s2)CCN3C(=O)c2ccccc2)CC1 | 1.05
90 | CCCN1CCC(CNC(=O)C2(c3ccccc3)CCC2)C1 (stereo not given) | -6.29
91 | Cc1ccc2oc(=O)n(CC(=O)N3CCC4(CC3)CN(C)C(=O)O4)c2c1 | -13.8
92 | Cc1cnn(C2CCCN(C(=O)c3cc(-c4cccs4)n[nH]3)C2)c1 (stereo not given) | -7.83
93 | Cn1cncc1-c1nnc([C@H]2CCN(Cc3cccnc3)C2)o1 | -4.39
94 | Cc1cc(C)nc(Nc2cccc(C3CCCN(S(C)(=O)=O)C3)n2)n1 (stereo not given) | -9.62
95 | Cc1ccc2c(c1)C(NCc1ncnn1C)CC2 (stereo not given) | 6.32
96 | CCCn1cnnc1CNC(=O)C1COc2c(cccc2OC)C1 (stereo not given) | -1.26
97 | Cc1ccc(F)cc1NC(=O)C1CCCN1C(=O)C(C)C (stereo not given) | -4.93
98 | CN(C)C(C(=O)NCC1(C)COC1)c1cccc(F)c1 (stereo not given) | -6.41
99 | CC(=O)N1CCN(Cc2ccc(C(F)(F)F)cc2F)CC(O)C1 (stereo not given) | -5.34
100 | Cc1nc(COC[C@H]2CC[C@H]3[C@H](CCN3c3ncccn3)O2)cs1 | -71.2
101 | Cc1cn(CC(=O)Nc2cc(C(C)C)nn2C)cn1 | 5.44
102 | CC(C)c1ncncc1C(=O)N1CCCN(Cc2ccccc2)CC1 | -6.9
103 | O=C(CC1CCCC1)NCCn1nc2ccccn2c1=O | 9.97
104 | Cc1ccc(CN(CCCn2ccnc2)Cc2cccs2)s1 | -17.6
105 | CC(O)(CNC(=O)NCCc1ccc2c(c1)CCO2)c1ccccc1 (stereo not given) | 6.36
106 | c1cnc(N2CCCC3(COCCN(c4nncs4)C3)C2)cn1 (stereo not given) | 1.77
107 | CC(=O)Nc1cccc2c1ccn2CC(=O)Nc1nc[nH]n1 | -0.79
108 | COc1ncccc1CN1C[C@@H]2COC[C@]2(COCC2CC2)C1 | 5.37
109 | O[C@@H]1C[C@@H](c2nc(-c3ccc(OC(F)(F)F)cc3)no2)N(CC2CC2)C1 | 1.32
110 | CC(=O)NCC1CCN(C(=O)NCCOc2ccc3c(c2)CCC3)CC1 | -5.31
